# Experimental data as given in ChEMBL document CHEMBL1151742, “Design, synthesis, and characterization of high-affinity, systemically-active galanin analogues with potent anticonvulsant activities” (J Med Chem, 2008).
# Structures can show the parent of a compound that is named as a salt. Activity calls are given as the source filed them. The rule behind the calls is not given here. Square brackets hold non-standard residues; d marks the D form. Peptide text beside a SMILES is read from it. * marks the point of attachment. Fmoc = O=C(OCC1c2ccccc2-c2ccccc21)*; Palmitoyl = CCCCCCCCCCCCCCCC(=O)*; Cha = N[C@@H](CC1CCCCC1)C(=O)O; AMC = Cc1cc(=O)oc2cc(N*)ccc12; Sar = CNCC(=O)O
# Columns and labels:
# Mus musculus [1] = assay: Anticonvulsant activity in CF1 mouse assessed as inhibition of 6 Hz corneal stimulation-induced limbic seizures at 4 mg/kg, ip administered 240 mins before 6 Hz corneal stimulation; format: functional, organism-based; set-up: dose 4 mg/kg; conditions: Limbic system
# In short: (§1)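 Each analogue given ip at 4 mg/kg to five groups of CF-1 mice (n = 4 per group), one group per time point. Seizure challenge was 6 Hz corneal stimulation (32 mA for 3 s, corneal electrodes) at 15, 30, 60, 120 or 240 min after dosing. A mouse without a limbic seizure (jaw chomping, vibrissae twitching, forelimb clonus, Straub tail) was counted as protected.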
# Mus musculus [2] = assay: Anticonvulsant activity in CF1 mouse assessed as inhibition of 6 Hz corneal stimulation-induced limbic seizures at 4 mg/kg, ip administered 60 mins before 6 Hz corneal stimulation; format: functional, organism-based; set-up: dose 4 mg/kg; conditions: Limbic system; in short: as §1
# Galanin receptor type 1 = molecular target: T1, Galanin receptor type 1 (Homo sapiens, UniProt P47211); assay: Displacement of europium-labeled galanin from human GalR1 expressed in HEK293 EBNA cells; format: cell-based
# T1 sequence (P47211 whole entry): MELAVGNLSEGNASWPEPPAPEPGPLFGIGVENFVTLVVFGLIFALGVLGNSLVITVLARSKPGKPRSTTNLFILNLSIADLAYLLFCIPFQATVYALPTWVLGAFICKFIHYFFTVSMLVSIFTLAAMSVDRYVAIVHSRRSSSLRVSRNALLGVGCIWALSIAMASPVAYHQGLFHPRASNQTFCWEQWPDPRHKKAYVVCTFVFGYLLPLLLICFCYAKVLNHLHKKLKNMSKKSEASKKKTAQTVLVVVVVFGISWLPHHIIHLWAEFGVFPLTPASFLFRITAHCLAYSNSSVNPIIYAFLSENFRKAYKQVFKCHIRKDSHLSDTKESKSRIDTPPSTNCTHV
# [3] = Metabolic stability in rat serum assessed as half life at pH 7.5; format: ADME, cell-free
# In short: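 Peptide (final 20 µM) was incubated in 25% rat serum with 0.1 M Tris-HCl pH 7.5 at 37 °C, serum pre-warmed 10 min. Aliquots taken up to 8 h were quenched with 15% TCA in 40% isopropanol, held 15 min at -20 °C and centrifuged. Intact peptide was measured by reversed-phase HPLC peak area, and half-life was calculated from the disappearance.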
# Galanin receptor type 2 [4] = molecular target: T2, Galanin receptor type 2 (Homo sapiens, UniProt O43603); assay: Displacement of europium-labeled galanin from human GalR2 expressed in CHO-K1 cells; format: cell-based
# T2 sequence (O43603 whole entry): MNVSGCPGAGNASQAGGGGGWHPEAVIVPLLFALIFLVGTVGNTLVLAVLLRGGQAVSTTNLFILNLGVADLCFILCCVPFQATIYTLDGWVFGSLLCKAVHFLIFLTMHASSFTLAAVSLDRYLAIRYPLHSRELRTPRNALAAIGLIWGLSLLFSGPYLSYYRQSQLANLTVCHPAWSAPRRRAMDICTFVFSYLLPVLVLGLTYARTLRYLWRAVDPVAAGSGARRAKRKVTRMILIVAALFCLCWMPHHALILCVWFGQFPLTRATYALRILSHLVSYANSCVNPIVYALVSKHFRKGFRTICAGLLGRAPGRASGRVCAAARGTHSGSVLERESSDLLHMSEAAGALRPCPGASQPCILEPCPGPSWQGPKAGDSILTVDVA
# Mus musculus [5] = assay: Anticonvulsant activity in CF1 mouse assessed as inhibition of 6 Hz corneal stimulation-induced limbic seizures at 4 mg/kg, ip administered 15 mins before 6 Hz corneal stimulation; format: functional, organism-based; set-up: dose 4 mg/kg; conditions: Limbic system; in short: as §1
# Galanin receptor type 2 [6] = molecular target: T2, Galanin receptor type 2; assay: Binding affinity to human GalR2
# Mus musculus [7] = assay: Anticonvulsant activity in CF1 mouse assessed as inhibition of 6 Hz corneal stimulation-induced limbic seizures at 4 mg/kg, ip administered 120 mins before 6 Hz corneal stimulation; format: functional, organism-based; set-up: dose 4 mg/kg; conditions: Limbic system; in short: as §1
Structure (SMILES),Activity (Mus musculus [1]),Activity (Mus musculus [2]),Ki (Galanin receptor type 1) [nM],half-life [3] [h],Ki (Galanin receptor type 2 [4]) [nM],Activity (Mus musculus [5]),Kd (Galanin receptor type 2 [6]) [nM],Activity (Mus musculus [7])
CCCCCCCCCCCCCCCC(=O)NCCCC[C@H](NC(=O)[C@H](CCCNC(=N)N)NC(=O)[C@H](CCCNC(=N)N)NC(=O)[C@@H]1CCCN1C(=O)CNC(=O)[C@H](CC(C)C)NC(=O)[C@H](CC(C)C)NC(=O)[C@H](Cc1ccc(O)cc1)NC(=O)CNC(=O)[C@H](C)NC(=O)[C@H](CO)NC(=O)[C@H](CC(N)=O)NC(=O)[C@H](CC(C)C)NC(=O)[C@@H](NC(=O)[C@H](Cc1c[nH]c2ccccc12)NC(=O)CNC)[C@@H](C)O)C(=O)N[C@@H](CCCNC(=N)N)C(N)=O,inactive,Active,–,–,–,–,–,–
CCCCCCCCCCCCCCCC(=O)NCCCC[C@H](NC(=O)[C@@H](CCCCN)NC(=O)[C@@H](CCCCN)NC(=O)[C@@H]1CCCN1C(=O)CNC(=O)[C@H](CC(C)C)NC(=O)[C@H](CC(C)C)NC(=O)[C@H](Cc1ccc(O)cc1)NC(=O)CNC(=O)[C@H](C)NC(=O)[C@H](CO)NC(=O)[C@H](CC(N)=O)NC(=O)[C@H](CC(C)C)NC(=O)[C@@H](NC(=O)[C@H](Cc1c[nH]c2ccccc12)NC(=O)CNC)[C@@H](C)O)C(=O)N[C@H](CCCCN)C(N)=O,–,–,0.9,> 10,–,–,–,–
CCCCCCCCCCCCCCCC(=O)NCCCC[C@H](NC(=O)[C@H](CCCN=C(N)N)NC(=O)[C@H](CCCN=C(N)N)NC(=O)[C@@H]1CCCN1C(=O)CNC(=O)[C@H](CC(C)C)NC(=O)[C@H](CC(C)C)NC(=O)[C@H](Cc1ccc(O)cc1)NC(=O)CNC(=O)[C@H](C)NC(=O)[C@H](CO)NC(=O)[C@H](CC(N)=O)NC(=O)[C@H](CC(C)C)NC(=O)[C@@H](NC(=O)[C@H](Cc1c[nH]c2ccccc12)NC(=O)CNC)[C@@H](C)O)C(=O)N[C@@H](CCCN=C(N)N)C(N)=O,–,–,3.3,4.8,65.5,–,–,–
CCCCCCCCCCCCCCCC(=O)NCCCC[C@H](NC(=O)[C@H](CCCCN)NC(=O)[C@H](CCCCN)NC(=O)[C@@H]1CCCN1C(=O)CNC(=O)[C@H](CC(C)C)NC(=O)[C@H](CC(C)C)NC(=O)[C@H](Cc1ccc(O)cc1)NC(=O)CNC(=O)[C@H](C)NC(=O)[C@H](CO)NC(=O)[C@H](CC(N)=O)NC(=O)[C@H](CC(C)C)NC(=O)[C@@H](NC(=O)[C@H](Cc1c[nH]c2ccccc12)NC(=O)CCCCCN)[C@@H](C)O)C(=O)N[C@@H](CCCCN)C(N)=O,–,–,21.5,> 10,51,Active,–,–
CCCCCCCCCCCCCCCC(=O)NCCCC[C@@H](NC(=O)[C@H](CCCCN)NC(=O)[C@@H](CCCCN)NC(=O)[C@H]1CCCN1C(=O)CNC(=O)[C@H](CC(C)C)NC(=O)[C@H](CC(C)C)NC(=O)[C@H](Cc1ccc(O)cc1)NC(=O)CNC(=O)[C@H](C)NC(=O)[C@H](CO)NC(=O)[C@H](CC(N)=O)NC(=O)[C@H](CC(C)C)NC(=O)[C@@H](NC(=O)[C@H](Cc1c[nH]c2ccccc12)NC(=O)CNC)[C@@H](C)O)C(=O)N[C@@H](CCCCN)C(N)=O,–,Active,–,–,–,–,–,–
COC(=O)[C@H](CCCCN)NC(=O)[C@]1(C)NC(=O)c2nc(oc2C)[C@](C)(C(=O)NC2c3ccccc3-c3ccccc32)NC(=O)c2nc(oc2C)[C@](C)(C(=O)NCC2CCCCC2)NC(=O)c2nc1oc2C [GALMIC TFA],–,–,–,–,–,–,> 100000,–
CCCCCCCCCCCCCCCC(=O)NCCCC[C@H](NC(=O)[C@H](CCCCN)NC(=O)[C@H](CCCCN)NC(=O)[C@H](CCCCN)NC(=O)[C@H](CCCCN)NC(=O)[C@H](CC(C)C)NC(=O)[C@H](CC(C)C)NC(=O)[C@H](Cc1ccc(O)cc1)NC(=O)CNC(=O)[C@H](C)NC(=O)[C@H](CO)NC(=O)[C@H](CC(N)=O)NC(=O)[C@H](CC(C)C)NC(=O)[C@@H](NC(=O)[C@H](Cc1c[nH]c2ccccc12)NC(=O)CNC)[C@@H](C)O)C(=O)N[C@@H](CCCCN)C(N)=O (H-[Sar]WTLNSAGYLLKKKKK(Palmitoyl)K-NH2),–,–,41.5,8.7,215,–,–,Active
CCCCCCCCCCCCCCCC(=O)NCCCC[C@H](NC(=O)[C@H](CCCCN)NC(=O)[C@H](CCCCN)NC(=O)CNC(=O)[C@H](CC(C)C)NC(=O)[C@H](CC(C)C)NC(=O)[C@H](Cc1ccc(O)cc1)NC(=O)CNC(=O)[C@H](C)NC(=O)[C@H](CO)NC(=O)[C@H](CC(N)=O)NC(=O)[C@H](CC(C)C)NC(=O)[C@@H](NC(=O)[C@H](Cc1c[nH]c2ccccc12)NC(=O)CNC)[C@@H](C)O)C(=O)N[C@@H](CCCCN)C(N)=O,inactive,–,25.5,5.6,75,–,–,inactive
CC(C)C[C@H](NC(=O)[C@H](CC(C)C)NC(=O)[C@H](Cc1ccc(O)cc1)NC(=O)CNC(=O)[C@H](C)NC(=O)[C@H](CO)NC(=O)[C@H](CC(N)=O)NC(=O)[C@H](CC(C)C)NC(=O)[C@@H](NC(=O)[C@@H](N)Cc1c[nH]c2ccccc12)[C@@H](C)O)C(=O)O,–,–,–,–,–,–,1.8,–
CCCCCCCCCCCCCCCC(=O)NCCCC[C@H](NC(=O)[C@@H]1CCCN1C(=O)CNC(=O)[C@H](CC(C)C)NC(=O)[C@H](CC(C)C)NC(=O)[C@H](Cc1ccc(O)cc1)NC(=O)CNC(=O)[C@H](C)NC(=O)[C@H](CO)NC(=O)[C@H](CC(N)=O)NC(=O)[C@H](CC(C)C)NC(=O)[C@@H](NC(=O)[C@H](Cc1c[nH]c2ccccc12)NC(=O)CNC)[C@@H](C)O)C(=O)N[C@@H](CCCCN)C(=O)N[C@@H](CCCCN)C(=O)N[C@@H](CCCCN)C(N)=O,–,–,25.5,> 10,108,inactive,–,inactive
CCCCCCCCCCCCCCCC(=O)NCCCC[C@H](NC(=O)[C@H](CCCCN)NC(=O)[C@H](CCCCN)NC(=O)[C@H](CCCCN)NC(=O)[C@@H]1CCCN1C(=O)CNC(=O)[C@H](CC(C)C)NC(=O)[C@H](CC(C)C)NC(=O)[C@H](Cc1ccc(O)cc1)NC(=O)CNC(=O)[C@H](C)NC(=O)[C@H](CO)NC(=O)[C@H](CC(N)=O)NC(=O)[C@H](CC(C)C)NC(=O)[C@@H](NC(=O)[C@H](Cc1c[nH]c2ccccc12)NC(=O)CNC)[C@@H](C)O)C(N)=O,inactive,–,1.9,> 10,22,–,–,inactive
Cc1cc(=O)oc2cc(NC(=O)[C@@H](CCCCN)NC(=O)[C@H](CC3CCCCC3)NC(=O)OCC3c4ccccc4-c4ccccc43)ccc12 [GALNON] (Fmoc-[Cha]-[dK]-{AMC}),–,–,–,–,–,–,24000,–
CCCCCCCCCCCCCCCC(=O)NCCCC[C@H](NC(=O)[C@H](CCCCN)NC(=O)[C@H](CCCCN)NC(=O)[C@@H]1CCCN1C(=O)CNC(=O)[C@H](CC(C)C)NC(=O)[C@H](CC(C)C)NC(=O)[C@H](Cc1ccc(O)cc1)NC(=O)CNC(=O)[C@H](C)NC(=O)[C@H](CO)NC(=O)[C@H](CC(N)=O)NC(=O)[C@H](CC(C)C)NC(=O)[C@@H](NC(=O)[C@@H](N)Cc1c[nH]c2ccccc12)[C@@H](C)O)C(=O)N[C@@H](CCCCN)C(N)=O (H-WTLNSAGYLLGPKKK(Palmitoyl)K-NH2),inactive,–,387,> 10,48,–,–,–
CCCCCCCCCCCCCCCC(=O)NCCCC[C@H](NC(=O)[C@H](CCCCN)NC(=O)[C@H](CCCCN)NC(=O)[C@@H]1CCCN1C(=O)CNC(=O)[C@H](CC(C)C)NC(=O)[C@H](CC(C)C)NC(=O)[C@H](Cc1ccc(O)cc1)NC(=O)CNC(=O)[C@H](C)NC(=O)[C@H](CO)NC(=O)[C@H](CC(N)=O)NC(=O)[C@H](CC(C)C)NC(=O)[C@@H](NC(=O)[C@H](Cc1c[nH]c2ccccc12)NC(=O)CN)[C@@H](C)O)C(=O)N[C@@H](CCCCN)C(N)=O,inactive,–,5.3,> 10,22.5,–,–,inactive
CCCCCCCCCCCCCCCC(=O)NCCCC[C@H](NC(=O)[C@H](CCCCN)NC(=O)[C@@H]1CCCN1C(=O)CNC(=O)[C@H](CC(C)C)NC(=O)[C@H](CC(C)C)NC(=O)[C@H](Cc1ccc(O)cc1)NC(=O)CNC(=O)[C@H](C)NC(=O)[C@H](CO)NC(=O)[C@H](CC(N)=O)NC(=O)[C@H](CC(C)C)NC(=O)[C@@H](NC(=O)[C@H](Cc1c[nH]c2ccccc12)NC(=O)CNC)[C@@H](C)O)C(=O)N[C@@H](CCCCN)C(=O)N[C@@H](CCCCN)C(N)=O,inactive,inactive,6,8.6,28,–,–,inactive
